For assay [1], the system named is Rattus norvegicus. The experiment in a line: Delta BP refers to oral hypotensive activity of compound which is evaluated at 4 hr and 24 hr in restrained, normotensive conscious rats at a dose of 50 mg/kg. On the set-up: dose 50 mg/kg. Format: functional, organism-based. The method in brief: (§1)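 Female Sprague-Dawley rats, normotensive, restrained in a towel. Blood pressure was read directly via chronic indwelling aortic cannulas exteriorized at the nape, before and 4 and 24 h after an oral dose suspended in carboxymethylcellulose (10 mL/kg). Values from two animals were averaged at each time; a mean change of at least 5 mmHg was taken as significant (p < 0.05).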

Assay [2] relates to Rattus norvegicus. The experiment in a line: Delta BP refers to oral hypotensive activity of compound which is evaluated at 4 hr and 24 hr in restrained, normotensive conscious rats at a dose of 50 mg/kg; -9/-10. Format: functional. The method in brief:
as §1

The subject of assay [3] is Rattus norvegicus. The experiment in a line: Delta BP refers to oral hypotensive activity of compound which is evaluated at 4 hr and 24 hr in restrained, normotensive conscious rats at a dose of 50 mg/kg; -10/-3. In kind it is functional. In a few lines: as §1
For assay [4], the system named is Rattus norvegicus. The experiment in a line: Delta BP refers to oral hypotensive activity of compound which is evaluated at 4 hr and 24 hr in restrained, normotensive conscious rats at a dose of 50 mg/kg; -4/-2. In kind it is functional. In a few lines:
as §1

The test system of assay [5] is Rattus norvegicus. The experiment in a line: Delta BP refers to oral hypotensive activity of compound which is evaluated at 4 hr and 24 hr in restrained, normotensive conscious rats at a dose of 50 mg/kg; -4/-10. In kind it is functional. In a few lines: as §1
The subject of assay [6] is Rattus norvegicus. Nature of the assay: Delta BP refers to oral hypotensive activity of compound which is evaluated at 4 hr and 24 hr in restrained, normotensive conscious rats at a dose of 50 mg/kg; -20/-5. Format: functional. In a few lines: as §1
The test system of assay [7] is Rattus norvegicus. Nature of the assay: Delta BP refers to oral hypotensive activity of compound which is evaluated at 4 hr and 24 hr in restrained, normotensive conscious rats at a dose of 50 mg/kg; -22/-25. Format: functional. In a few lines:
as §1

Assay [8] relates to Rattus norvegicus. Nature of the assay: Delta BP refers to oral hypotensive activity of compound which is evaluated at 4 hr and 24 hr in restrained, normotensive conscious rats at a dose of 50 mg/kg; -16/3. Format: functional. Particulars: dose 15 mg/kg, in the assay text read “dose of 15 mg/kg” for “dose of 50 mg/kg”. The method in brief:
as §1

For assay [9], the system named is Rattus norvegicus. Nature of the assay: Delta BP refers to oral hypotensive activity of compound which is evaluated at 4 hr and 24 hr in restrained, normotensive conscious rats at a dose of 50 mg/kg; -8/-10. In kind it is functional. The method in brief:
as §1

Assay [10] has as its system Rattus norvegicus. The experiment in a line: Delta BP refers to oral hypotensive activity of compound which is evaluated at 4 hr and 24 hr in restrained, normotensive conscious rats at a dose of 50 mg/kg; -16/-26. In kind it is functional. The method in brief: as §1
Assay [11] deals with Rattus norvegicus. The experiment in a line: Delta BP refers to oral hypotensive activity of compound which is evaluated at 4 hr and 24 hr in restrained, normotensive conscious rats at a dose of 50 mg/kg; -13/-2. Format: functional. In a few lines:
as §1

For assay [12], the system named is Rattus norvegicus. Nature of the assay: Delta BP refers to oral hypotensive activity of compound which is evaluated at 4 hr and 24 hr in restrained, normotensive conscious rats at a dose of 50 mg/kg; -15/-3. Format: functional. In a few lines: as §1

The structures appear in SMILES notation. The source made the active and inactive calls. The calls are words filed in the database; no cut-off is given here.

Consider `COc1cc2c(cc1OC)C(CCN1CCN(c3ccccc3)CC1)OC(C)(C)C2` (configuration not stated), for which, in the assay on Rattus norvegicus [1], the Delta blood pressure result is “inactive”. Same read-out and setting: the result for `COc1cc2c(cc1OC)C(CCN1CCN(c3ccc(Cl)cc3)CC1)OC(C)(C)C2` (configuration not stated) reads “inactive”. With `COc1cc2c(cc1OC)C(C)(CCN1CCN(c3ccccc3OC)CC1)OCC2` (configuration not stated), the Delta blood pressure in the assay with Rattus norvegicus [2] is -9 mmHg. In the case of `COc1cc2c(cc1OC)C(CCN1CCN(c3cccc(Cl)c3)CC1)OC(C)(C)C2` (configuration not stated), in the assay with Rattus norvegicus [1], the Delta blood pressure entry was “inactive”.

Turning to `COc1cc2c(cc1OC)C(CCCN1CCN(c3cccc(Cl)c3)CC1)(c1ccc(F)cc1)OCC2` (configuration not stated), in the assay on Rattus norvegicus [1], the Delta blood pressure result was “inactive”. With `COc1cc2c(cc1OC)C(CN1CCN(c3ccccn3)CC1)OCC2` (configuration not stated), the Delta blood pressure entry in the assay with Rattus norvegicus [1] is “inactive”. As for `COc1cc2c(cc1OC)C(C)(CCCN1CCN(c3ccccc3OC)CC1)OCC2` (configuration not stated), in the assay on Rattus norvegicus [1], the Delta blood pressure entry was “inactive”. On the same count and under the same terms, the result for `COc1cc2c(cc1OC)C(CCCN1CCN(c3ccccc3C)CC1)(c1ccc(F)cc1)OCC2` (configuration not stated) reads “inactive”; that for `COc1cc2c(cc1OC)C(C)(CCN1CCN(c3ccccn3)CC1)OCC2` (configuration not stated), “inactive”.

For the molecule `COc1cc2c(cc1OC)C(C)(CCCN1CCN(c3ccc(F)cc3)CC1)OCC2` (configuration not stated), the Delta blood pressure in the assay with Rattus norvegicus [3] is reported as -10 mmHg. With `COc1cc2c(cc1OC)C(CCCN1CCN(c3ccc(Cl)cc3)CC1)(c1ccc(F)cc1)OCC2` (configuration not stated), the Delta blood pressure entry in the assay on Rattus norvegicus [1] was “inactive”. Molecule `COc1cc2c(cc1OC)C(C)(CCCN1CCN(c3ccccc3)CC1)OCC2` (configuration not stated) had a Delta blood pressure with Rattus norvegicus [4] of -4 mmHg. Consider `COc1cc2c(cc1OC)C(C)(C)COC2CCN1CCN(c2cccc(Cl)c2)CC1` (configuration not stated), for which the Delta blood pressure in the assay with Rattus norvegicus [5] was -4 mmHg. Turning to `COc1cc2c(cc1OC)C(CN1CCN(c3ccccc3)CC1)OCC2` (configuration not stated), the Delta blood pressure with Rattus norvegicus [6] was -20 mmHg. As to `COc1cc2c(cc1OC)C(CCCN1CCN(c3ccc(F)cc3)CC1)(c1ccc(F)cc1)OCC2` (configuration not stated), the Delta blood pressure in the assay with Rattus norvegicus [7] is -22 mmHg; in the assay on Rattus norvegicus [8] it was -16 mmHg. In the case of `COc1cc2c(cc1OC)C(CCN1CCN(c3ccccn3)CC1)OC(C)(C)C2` (configuration not stated), the Delta blood pressure entry with Rattus norvegicus [1] is “inactive”. On the same count and under the same terms, the result for `COc1cc2c(cc1OC)C(CCCN1CCN(c3ccccc3OC)CC1)(c1ccc(F)cc1)OCC2` (configuration not stated) reads “inactive”.

Consider `COc1cc2c(cc1OC)C(C)(CCN1CCN(c3ccccc3C)CC1)OCC2` (configuration not stated), for which the Delta blood pressure entry in the assay on Rattus norvegicus [1] is “inactive”. Still for that read-out and setting: the result for `COc1cc2c(cc1OC)C(C)(CCCN1CCN(c3ccccc3Cl)CC1)OCC2` (configuration not stated) reads “inactive”. As to `COc1cc2c(cc1OC)C(C)(CCN1CCN(c3ccc(Cl)cc3)CC1)OCC2` (configuration not stated), the Delta blood pressure in the assay on Rattus norvegicus [9] is -8 mmHg. In turn, `COc1cc2c(cc1OC)C(CCN1CCN(c3ccc(F)cc3)CC1)OC(C)(C)C2` (configuration not stated) returned a Delta blood pressure in the assay on Rattus norvegicus [10] of -16 mmHg. On to `COc1cc2c(cc1OC)C(CN1CCN(c3ccccc3Cl)CC1)OCC2` (configuration not stated), for which the Delta blood pressure entry in the assay with Rattus norvegicus [1] was “inactive”.

As for `COc1cc2c(cc1OC)C(C)(CCCN1CCN(c3cccc(Cl)c3)CC1)OCC2` (configuration not stated), in the assay on Rattus norvegicus [1], the Delta blood pressure result was “inactive”. Still for that read-out and setting: the result for `COc1cc2c(cc1OC)C(C)(C)COC2CCN1CCN(c2ccccc2Cl)CC1` (configuration not stated) reads “inactive”.

For `COc1cc2c(cc1OC)C(C)(C)COC2CCN1CCN(c2ccc(Cl)cc2)CC1` (configuration not stated), the Delta blood pressure in the assay on Rattus norvegicus [11] is reported as -13 mmHg. With `COc1cc2c(cc1OC)C(CN1CCN(c3ccccc3OC)CC1)OCC2` (configuration not stated), the Delta blood pressure with Rattus norvegicus [12] was -15 mmHg.

Values taken from ChEMBL document CHEMBL1122179, “1-(alkylamino)isochromans: hypotensives with peripheral and central activities” (J Med Chem, 1982).
